EC50 data for 17 compounds are collected here from ChEMBL document CHEMBL1157078, “Cytotoxic activities of several geranyl-substituted flavanones” (J Nat Prod, 2010).

One assay deals with U-266. Briefly: Cytotoxicity against human U266 cells assessed as viable cells after 72 hrs by calcein AM assay. The format is functional, cell-based. To be noted: U-266, 72 h. The method in brief: (§1)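 Cells kept in DMEM with 10% FBS, L-glutamine and antibiotics at 37 °C, 5% CO2, and seeded at about 1.25×10^5 cells/mL, then left 3 h to stabilize. Six 3-fold dilutions were added in triplicate (final 100 to 0.4 μM, DMSO ≤0.6%) for 72 h. Viable cells were stained with 2 μM calcein AM for 1 h and fluorescence read at 485/538 nm. EC50 came from dose-response curves of three independent measurements, ±SD.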

In another assay the test system is RPMI-8226. Briefly: Cytotoxicity against human RPMI8226 cells assessed as viable cells after 72 hrs by calcein AM assay. To be noted: RPMI-8226, 72 h. In kind it is functional, cell-based. The method in brief:
as §1

Another assay has as its system CCRF-CEM. Briefly: Cytotoxicity against human CEM cells assessed as viable cells after 72 hrs by calcein AM assay. The format is functional, cell-based. The method in brief:
as §1

A further assay concerns MCF7. The assay is described as follows: Cytotoxicity against human MCF7 cells assessed as viable cells after 72 hrs by calcein AM assay. The format is functional, cell-based. Conditions: MCF7, 72 h. An outline of the steps: as §1
A further assay has as its system HeLa. Briefly: Cytotoxicity against human HeLa cells assessed as viable cells after 72 hrs by calcein AM assay. In kind it is functional, cell-based. The method in brief:
as §1

The next assay deals with THP-1. Briefly: Cytotoxicity against human THP1 cells after 72 hrs by erythosin B staining method. The format is functional, cell-based. To be noted: THP-1, 72 h. An outline of the steps: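 THP-1 cells from ECACC, kept in RPMI with 10% FBS, 2% L-glutamine and 1% penicillin/streptomycin at 37 °C, 5% CO2. Compounds in DMSO were added at five increasing concentrations and cells incubated 72 h. Cells were mixed 1:1 with 0.1% erythrosin B in PBS (pH 7.2-7.4), and unstained (viable) and red (nonviable) cells counted by hemocytometer. EC50 came from dose-response curves of three independent measurements, ±SD.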

A further assay concerns BJ. Briefly: Cytotoxicity against human BJ cells assessed as viable cells after 72 hrs by calcein AM assay. The format is cell-based. The method in brief:
as §1

Take `O=C1C[C@@H](c2ccc(O)cc2)Oc2cc(O)cc(O)c21` [NARINGENIN]: the EC50 in the assay with U-266, in the assay with RPMI-8226, in the assay with CCRF-CEM, in the assay with MCF7, with HeLa and in the assay with THP-1 was over 10 µM throughout. Moreover, the EC50 (in general, the concentration giving half of the maximal effect) in the assay on BJ is over 10 µM.
Take `CC(C)=CCC/C(C)=C/Cc1c(O)cc2c(c1O)C(=O)C[C@@H](c1ccc(O)cc1)O2` [BONANNIONE A]: the EC50 in the assay on U-266 was over 10 µM; in the assay on RPMI-8226, over 10 µM; with CCRF-CEM it was 11.6 µM; in the assay with MCF7, over 10 µM; in the assay on HeLa, over 10 µM; in the assay with THP-1, over 10 µM. Further, the EC50 with BJ is over 10 µM.
For the compound `COc1cc([C@@H]2CC(=O)c3c(cc(O)c(C/C=C(\C)C/C=C/C(C)(C)O)c3O)O2)ccc1O` [TOMENTODIPLACONE B], the EC50 with U-266, in the assay with RPMI-8226, in the assay on CCRF-CEM, in the assay on MCF7, in the assay with HeLa and with THP-1 was over 10 µM throughout. Besides, in the assay on BJ, the half-maximal effective concentration (EC50) is over 10 µM.
Consider `CC[C@H](CO)Nc1nc(NCc2ccccc2O)c2ncn(C(C)C)c2n1` [OLOMOUCINE II], for which the EC50 in the assay with U-266 is 7.2 µM; in the assay on RPMI-8226 it was 6 µM; in the assay with CCRF-CEM, 8.1 µM; with MCF7 it was 4.6 µM; in the assay with HeLa it was 9.9 µM; in the assay with BJ it was 5.4 µM.
Take `CC(C)=CCC/C(C)=C/Cc1c(O)cc2c(c1O)C(=O)C[C@@H](c1cc(O)cc(O)c1)O2`: the 50% effective concentration (EC50) is 1.9 µM in the assay on U-266; 7.1 µM in the assay with RPMI-8226; 12.3 µM in the assay with CCRF-CEM; under 10 µM in the assay with MCF7; 6.3 µM in the assay on HeLa; 8.5 µM in the assay with THP-1. Also, the EC50 in the assay on BJ was 7.5 µM.
On to `COc1ccc([C@@H]2CC(=O)c3c(O)cc(O)cc3O2)cc1O` [HESPERETIN], for which the EC50 in the assay on U-266, in the assay with RPMI-8226, in the assay with CCRF-CEM, in the assay on MCF7, in the assay on HeLa and in the assay with THP-1 was over 10 µM in each case. Besides, the EC50 with BJ was over 10 µM.
Turning to `COc1cc(O)c([C@@H]2CC(=O)c3c(O)cc(O)cc3O2)cc1C/C=C(\C)CCC=C(C)C`, the EC50 in the assay with U-266, in the assay on RPMI-8226, in the assay on CCRF-CEM, with MCF7, with HeLa and with THP-1 was over 10 µM in each case. For the same compound, in the assay with BJ, the EC50 was over 10 µM.
Regarding `COc1cc([C@@H]2CC(=O)c3c(cc(O)c(C/C=C(\C)CCC=C(C)C)c3O)O2)ccc1O`, the EC50 was under 10 µM in the assay with U-266; under 10 µM with RPMI-8226; under 10 µM in the assay with CCRF-CEM; under 10 µM in the assay with MCF7; 9.2 µM in the assay with HeLa; under 10 µM with THP-1. Besides, the EC50 in the assay with BJ was under 10 µM.
Turning to `O=C1c2c(O)cc(O)cc2O[C@H](c2ccc(O)c(O)c2)[C@H]1O` [(+)-TAXIFOLIN], the EC50 in the assay with U-266, with RPMI-8226, in the assay on CCRF-CEM, in the assay with MCF7, with HeLa and with THP-1 was over 10 µM each time. Besides, the EC50 in the assay on BJ was over 10 µM.
Turning to `CC[C@@]1(O)C(=O)OCc2c1cc1n(c2=O)Cc2cc3ccccc3nc2-1` [CAMPTOTHECIN], in the assay on THP-1, the EC50 was found to be 0.16 µM.
Regarding `COc1cc([C@@H]2CC(=O)c3c(cc(O)c(C/C=C(\C)CCC=C(C)C)c3O)O2)cc(O)c1O`, the EC50 is 5.5 µM with U-266; 7.3 µM in the assay on RPMI-8226; under 10 µM with CCRF-CEM; under 10 µM with MCF7; 7.4 µM in the assay with HeLa; under 10 µM with THP-1. The EC50 with BJ was 4.7 µM.
`COc1cc([C@@H]2CC(=O)c3c(cc(O)c(C/C=C(\C)CCC=C(C)C)c3O)O2)cc(OC)c1O`: the EC50 in the assay with U-266, with RPMI-8226, with CCRF-CEM, with MCF7, in the assay with HeLa and in the assay with THP-1 was over 10 µM in each case. Further, the EC50 in the assay on BJ is over 10 µM.
As for `COc1cc([C@H]2Oc3cc(O)c(C/C=C(\C)CCC=C(C)C)c(O)c3C(=O)[C@@H]2O)ccc1O`, the EC50 in the assay on U-266, in the assay on RPMI-8226, in the assay with CCRF-CEM, in the assay on MCF7, in the assay with HeLa and with THP-1 was over 10 µM in each case. Besides, the EC50 with BJ was over 10 µM.
`CC(C)=CCC/C(C)=C/Cc1cc(C2CC(=O)c3c(O)cc(O)cc3O2)c(O)cc1O` (racemic) [KUWANON E]: the EC50 in the assay on U-266, with RPMI-8226, in the assay with CCRF-CEM, with MCF7, in the assay with HeLa and with THP-1 was over 10 µM each time. Further, in the assay on BJ, the EC50 was over 10 µM.
As for `CCOC(=O)NC1=C(N2CC2)C(=O)C(NC(=O)OCC)=C(N2CC2)C1=O` [DIAZIQUONE], the EC50 in the assay on U-266 was 2.8 µM; with RPMI-8226, 3.4 µM; in the assay on CCRF-CEM it was 0.86 µM; in the assay with MCF7, 4 µM; with HeLa it was 6.4 µM; in the assay with BJ, under 10 µM.
Take `CC(C)=CCC/C(C)=C/Cc1c(O)cc2c(c1O)C(=O)C[C@@H](c1ccc(O)c(O)c1)O2` [NYMPHAEOL A]: the EC50 in the assay with U-266 is 2.4 µM; with RPMI-8226, under 10 µM; in the assay with CCRF-CEM, 3.2 µM; in the assay with MCF7, under 10 µM; in the assay with HeLa, under 10 µM; with THP-1, under 10 µM. In addition, the EC50 in the assay with BJ is 5.9 µM.
In the case of `C=C(C)C(O)CC/C(C)=C/Cc1c(O)cc2c(c1O)C(=O)C[C@@H](c1ccc(O)c(OC)c1)O2` (stereo partly specified) [TOMENTODIPLACONE], the EC50 with U-266, with RPMI-8226, with CCRF-CEM, in the assay with MCF7, in the assay with HeLa and in the assay with THP-1 was over 10 µM in each case. For the same compound, in the assay with BJ, the EC50 is over 10 µM.
